Results from ChEMBL document CHEMBL4038305, “Benzoxaborole Antimalarial Agents. Part 5. Lead Optimization of Novel Amide Pyrazinyloxy Benzoxaboroles and Identification of a Preclinical Candidate” (J Med Chem, 2017).

These compounds were tested on Plasmodium berghei (assay: Antimalarial activity against Plasmodium berghei infected in Swiss Webster mouse assessed as mouse survival rate administered once daily via oral gavage for 4 consecutive days beginning 1 hr after infection measured on day 4 post infection). Settings: not given.
Assay type: functional
Procedure, shortened: (§1)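 Mice given an intraperitoneal injection of P. berghei-infected erythrocytes taken from a previously infected animal. Oral dosing once daily for 4 consecutive days, starting 1 h after infection. Vehicle: polyethylene glycol 300/propylene glycol/water (weight ratio 55/25/20). Percent survival recorded daily from day 4 to day 20. Chloroquine 30 mg/kg and vehicle-only groups served as controls.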
Compound `Cc1c(Oc2cnc(C(=O)N3CC(C)(O)C3)cn2)ccc2c1B(O)OC2` has an ED90 of 1.9 to 1.92 mg/kg.

These compounds were tested on Plasmodium falciparum (assay: Antimalarial activity against chloroquine-resistant Plasmodium falciparum W2 infected in human erythrocytes after 48 hrs by YOYO-1 dye based flow cytometric analysis). Settings: W2, 48 h.
Assay type: functional, cell-based
Procedure, shortened: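 P. falciparum W2 cultures were exposed to the compound for 48 h, with artemisinin and chloroquine as reference controls. IC50 was taken from two independent replicates.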
`Cc1c(Oc2cnc(C(=O)N3CC(C)(O)C3)cn2)ccc2c1B(O)OC2` showed an IC50 of 32.6 nM.

These compounds were tested on Plasmodium berghei (assay: Antimalarial activity against Plasmodium berghei infected in Swiss Webster mouse assessed as mouse survival rate at 11 mg/kg administered once daily via oral gavage for 4 consecutive days beginning 1 hr after infection measured on day 7 post infection relative to control). Settings: not given.
Assay type: functional
Procedure, shortened: (§2)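 P. berghei-infected erythrocytes taken from a previously infected mouse were injected intraperitoneally. Oral dosing, once daily for 4 consecutive days, began 1 h after infection, in polyethylene glycol 300/propylene glycol/water (55/25/20 by weight). Chloroquine at 30 mg/kg was the positive control, with a vehicle-only group. Percent survival was recorded daily from day 4 to day 20.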
Compound `Cc1c(Oc2cnc(C(=O)N3CC(C)(O)C3)cn2)ccc2c1B(O)OC2` has a survival at 11 mg/kg of 100%.

What follows are compounds tested on Plasmodium berghei (assay: Antimalarial activity against Plasmodium berghei infected in Swiss Webster mouse assessed as mouse survival rate at 1.2 mg/kg administered once daily via oral gavage for 4 consecutive days beginning 1 hr after infection measured on day 6 post infection relative to control). Settings: not given.
Assay type: functional
Procedure, shortened: as §1
With `Cc1c(Oc2cnc(C(=O)N3CC(C)(O)C3)cn2)ccc2c1B(O)OC2` the survival at 1.2 mg/kg was 100%.

What follows are compounds tested on Plasmodium berghei (assay: Antimalarial activity against Plasmodium berghei infected in Swiss Webster mouse assessed as mouse survival rate at 100 mg/kg administered once daily via oral gavage for 4 consecutive days beginning 1 hr after infection measured on day 8 post infection relative to control). Settings: not given.
Assay type: functional
Procedure, shortened: as §1
With `Cc1c(Oc2cnc(C(=O)N3CC(C)(O)C3)cn2)ccc2c1B(O)OC2` the survival at 100 mg/kg was 100%.

These compounds were tested on Plasmodium berghei (assay: Antimalarial activity against Plasmodium berghei infected in Swiss Webster mouse assessed as mouse survival rate at 0.1 mg/kg administered once daily via oral gavage for 4 consecutive days beginning 1 hr after infection measured on day 7 post infection relative to control). Settings: not given.
Assay type: functional
Procedure, shortened: as §1
`Cc1c(Oc2cnc(C(=O)N3CC(C)(O)C3)cn2)ccc2c1B(O)OC2` gave a survival at 0.1 mg/kg of 0%.

These compounds were tested on Plasmodium berghei (assay: Antimalarial activity against Plasmodium berghei infected in Swiss Webster mouse assessed as mouse survival rate at 100 mg/kg administered once daily via oral gavage for 4 consecutive days beginning 1 hr after infection measured on day 9 post infection relative to control). Settings: not given.
Assay type: functional
Procedure, shortened: as §1
In the case of `Cc1c(Oc2cnc(C(=O)N3CC(C)(O)C3)cn2)ccc2c1B(O)OC2`, the survival at 100 mg/kg is reported as 100%.

The compounds below were run on Plasmodium berghei (assay: Antimalarial activity against Plasmodium berghei infected in Swiss Webster mouse assessed as mouse survival rate at 0.4 mg/kg administered once daily via oral gavage for 4 consecutive days beginning 1 hr after infection measured on day 6 post infection relative to control). Settings: not given.
Assay type: functional
Procedure, shortened: as §1
`Cc1c(Oc2cnc(C(=O)N3CC(C)(O)C3)cn2)ccc2c1B(O)OC2` gave a survival at 0.4 mg/kg of 100%.

Each compound was assayed on Plasmodium berghei (assay: Antimalarial activity against Plasmodium berghei infected in Swiss Webster mouse assessed as mouse survival rate at 100 mg/kg administered once daily via oral gavage for 4 consecutive days beginning 1 hr after infection measured on day 5 post infection relative to control). Settings: not given.
Assay type: functional
Procedure, shortened: as §1
For `Cc1c(Oc2cnc(C(=O)N3CC(C)(O)C3)cn2)ccc2c1B(O)OC2`, the survival at 100 mg/kg was 100%.

The compounds below were run on Plasmodium berghei (assay: Antimalarial activity against Plasmodium berghei infected in Swiss Webster mouse assessed as mouse survival rate at 0.4 mg/kg administered once daily via oral gavage for 4 consecutive days beginning 1 hr after infection measured on day 4 post infection relative to control). Settings: not given.
Assay type: functional
Procedure, shortened: as §1
For `Cc1c(Oc2cnc(C(=O)N3CC(C)(O)C3)cn2)ccc2c1B(O)OC2`, the survival at 0.4 mg/kg was 100%.

These compounds were tested on Plasmodium berghei (assay: Antimalarial activity against Plasmodium berghei infected in Swiss Webster mouse assessed as mouse survival rate at 33 mg/kg administered once daily via oral gavage for 4 consecutive days beginning 1 hr after infection measured on day 8 post infection relative to control). Settings: not given.
Assay type: functional
Procedure, shortened: as §2
For `Cc1c(Oc2cnc(C(=O)N3CC(C)(O)C3)cn2)ccc2c1B(O)OC2`, the survival at 33 mg/kg was 100%.

The compounds below were run on Plasmodium berghei (assay: Antimalarial activity against Plasmodium berghei infected in Swiss Webster mouse assessed as mouse survival rate at 100 mg/kg administered once daily via oral gavage for 4 consecutive days beginning 1 hr after infection measured on day 14 post infection relative to control). Settings: not given.
Assay type: functional
Procedure, shortened: as §1
For `Cc1c(Oc2cnc(C(=O)N3CC(C)(O)C3)cn2)ccc2c1B(O)OC2`, the survival at 100 mg/kg was 60%.

These compounds were tested on Plasmodium berghei (assay: Antimalarial activity against Plasmodium berghei infected in Swiss Webster mouse assessed as mouse survival rate at 3.7 mg/kg administered once daily via oral gavage for 4 consecutive days beginning 1 hr after infection measured on day 6 post infection relative to control). Settings: not given.
Assay type: functional
Procedure, shortened: as §2
`Cc1c(Oc2cnc(C(=O)N3CC(C)(O)C3)cn2)ccc2c1B(O)OC2` was tested, and the survival at 3.7 mg/kg was 100%.

What follows are compounds tested on Plasmodium falciparum (assay: Antimalarial activity against chloroquine-sensitive Plasmodium falciparum 3D7 infected in human erythrocytes assessed as reduction in [3H]-hypoxanthine incorporation preincubated for 24 hrs followed by [3H]-hypoxanthine addition measured after 24 hrs by scintillation counting method). Settings: not given.
Assay type: functional, cell-based
Procedure, shortened: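 P. falciparum 3D7 cultures were exposed to the compound for 48 h, with atovaquone as the reference control. IC50 was taken from three replicates.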
Compound `Cc1c(Oc2cnc(C(=O)N3CC(C)(O)C3)cn2)ccc2c1B(O)OC2` has an IC50 of 43 nM.

What follows are compounds tested on Plasmodium berghei (assay: Antimalarial activity against Plasmodium berghei infected in Swiss Webster mouse assessed as mouse survival rate at 100 mg/kg administered once daily via oral gavage for 4 consecutive days beginning 1 hr after infection measured on day 6 post infection relative to control). Settings: not given.
Assay type: functional
Procedure, shortened: as §1
With `Cc1c(Oc2cnc(C(=O)N3CC(C)(O)C3)cn2)ccc2c1B(O)OC2` the survival at 100 mg/kg was 100%.

The compounds below were run on Plasmodium berghei (assay: Antimalarial activity against Plasmodium berghei infected in Swiss Webster mouse assessed as mouse survival rate at 0.1 mg/kg administered once daily via oral gavage for 4 consecutive days beginning 1 hr after infection measured on day 4 post infection relative to control). Settings: not given.
Assay type: functional
Procedure, shortened: as §1
With `Cc1c(Oc2cnc(C(=O)N3CC(C)(O)C3)cn2)ccc2c1B(O)OC2` the survival at 0.1 mg/kg was 100%.

Each compound was assayed on Plasmodium berghei (assay: Antimalarial activity against Plasmodium berghei infected in Swiss Webster mouse assessed as mouse survival rate at 11 mg/kg administered once daily via oral gavage for 4 consecutive days beginning 1 hr after infection measured on day 4 post infection relative to control). Settings: not given.
Assay type: functional
Procedure, shortened: as §2
Compound `Cc1c(Oc2cnc(C(=O)N3CC(C)(O)C3)cn2)ccc2c1B(O)OC2` has a survival at 11 mg/kg of 100%.

What follows are compounds tested on Plasmodium berghei (assay: Antimalarial activity against Plasmodium berghei infected in Swiss Webster mouse assessed as mouse survival rate at 0.4 mg/kg administered once daily via oral gavage for 4 consecutive days beginning 1 hr after infection measured on day 7 post infection relative to control). Settings: not given.
Assay type: functional
Procedure, shortened: as §1
Compound `Cc1c(Oc2cnc(C(=O)N3CC(C)(O)C3)cn2)ccc2c1B(O)OC2` has a survival at 0.4 mg/kg of 0%.

Each compound was assayed on Plasmodium berghei (assay: Antimalarial activity against Plasmodium berghei infected in Swiss Webster mouse assessed as mouse survival rate at 0.4 mg/kg administered once daily via oral gavage for 4 consecutive days beginning 1 hr after infection measured on day 5 post infection relative to control). Settings: not given.
Assay type: functional
Procedure, shortened: as §1
Compound `Cc1c(Oc2cnc(C(=O)N3CC(C)(O)C3)cn2)ccc2c1B(O)OC2` has a survival at 0.4 mg/kg of 100%.

What follows are compounds tested on Plasmodium berghei (assay: Antimalarial activity against Plasmodium berghei infected in Swiss Webster mouse assessed as mouse survival rate at 33 mg/kg administered once daily via oral gavage for 4 consecutive days beginning 1 hr after infection measured on day 11 post infection relative to control). Settings: not given.
Assay type: functional
Procedure, shortened: as §2
`Cc1c(Oc2cnc(C(=O)N3CC(C)(O)C3)cn2)ccc2c1B(O)OC2` was tested, and the survival at 33 mg/kg was 100%.

The compounds below were run on Plasmodium berghei (assay: Antimalarial activity against Plasmodium berghei infected in Swiss Webster mouse assessed as mouse survival rate at 11 mg/kg administered once daily via oral gavage for 4 consecutive days beginning 1 hr after infection measured on day 5 post infection relative to control). Settings: not given.
Assay type: functional
Procedure, shortened: as §2
Work on `Cc1c(Oc2cnc(C(=O)N3CC(C)(O)C3)cn2)ccc2c1B(O)OC2` yielded a survival at 11 mg/kg of 100%.

Each compound was assayed on Plasmodium berghei (assay: Antimalarial activity against Plasmodium berghei infected in Swiss Webster mouse assessed as mouse survival rate at 100 mg/kg administered once daily via oral gavage for 4 consecutive days beginning 1 hr after infection measured on day 10 post infection relative to control). Settings: not given.
Assay type: functional
Procedure, shortened: as §1
`Cc1c(Oc2cnc(C(=O)N3CC(C)(O)C3)cn2)ccc2c1B(O)OC2` showed a survival at 100 mg/kg of 100%.

What follows are compounds tested on Plasmodium berghei (assay: Antimalarial activity against Plasmodium berghei infected in Swiss Webster mouse assessed as mouse survival rate at 1.2 mg/kg administered once daily via oral gavage for 4 consecutive days beginning 1 hr after infection measured on day 4 post infection relative to control). Settings: not given.
Assay type: functional
Procedure, shortened: as §1
With `Cc1c(Oc2cnc(C(=O)N3CC(C)(O)C3)cn2)ccc2c1B(O)OC2` the survival at 1.2 mg/kg was 100%.

These compounds were tested on Plasmodium berghei (assay: Antimalarial activity against Plasmodium berghei infected in Swiss Webster mouse assessed as mouse survival rate at 3.7 mg/kg administered once daily via oral gavage for 4 consecutive days beginning 1 hr after infection measured on day 7 post infection relative to control). Settings: not given.
Assay type: functional
Procedure, shortened: as §2
With `Cc1c(Oc2cnc(C(=O)N3CC(C)(O)C3)cn2)ccc2c1B(O)OC2` the survival at 3.7 mg/kg was 60%.

The compounds below were run on Plasmodium berghei (assay: Antimalarial activity against Plasmodium berghei infected in Swiss Webster mouse assessed as mouse survival rate at 0.1 mg/kg administered once daily via oral gavage for 4 consecutive days beginning 1 hr after infection measured on day 5 post infection relative to control). Settings: not given.
Assay type: functional
Procedure, shortened: as §1
With `Cc1c(Oc2cnc(C(=O)N3CC(C)(O)C3)cn2)ccc2c1B(O)OC2` the survival at 0.1 mg/kg was 100%.

What follows are compounds tested on Plasmodium berghei (assay: Antimalarial activity against Plasmodium berghei infected in Swiss Webster mouse assessed as mouse survival rate at 3.7 mg/kg administered once daily via oral gavage for 4 consecutive days beginning 1 hr after infection measured on day 5 post infection relative to control). Settings: not given.
Assay type: functional
Procedure, shortened: as §2
`Cc1c(Oc2cnc(C(=O)N3CC(C)(O)C3)cn2)ccc2c1B(O)OC2` gave a survival at 3.7 mg/kg of 100%.

What follows are compounds tested on Plasmodium berghei (assay: Antimalarial activity against Plasmodium berghei infected in Swiss Webster mouse assessed as mouse survival rate at 33 mg/kg administered once daily via oral gavage for 4 consecutive days beginning 1 hr after infection measured on day 4 post infection relative to control). Settings: not given.
Assay type: functional
Procedure, shortened: as §2
`Cc1c(Oc2cnc(C(=O)N3CC(C)(O)C3)cn2)ccc2c1B(O)OC2` was tested, and the survival at 33 mg/kg was 100%.
